This is an account of results in ChEMBL document CHEMBL1165971, “Structures and antimicrobial activities of pyridoacridine alkaloids isolated from different chromotypes of the ascidian Cystodytes dellechiajei” (2010).

Converted amounts (≈) assume the structure as drawn.

For orientation: MIC means the smallest concentration in the dilution series that meets the test's criterion for growth inhibition.

The subject of assay [1] is Escherichia coli. Description: Antibacterial activity against Escherichia coli after 24 hrs by liquid growth inhibition assay. In kind it is functional. The procedure, abridged:
(§1)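 Liquid growth inhibition (NCCLS-based broth method). Compounds dissolved in DMSO and liquid medium, incubated with bacteria at 2 × 10^8 cells/mL in PB medium (Bacto-tryptone 1%, NaCl 0.5%, pH 7.5), 35 °C, 24 h, constant agitation. Triplicate wells. Growth read as absorbance at 620 nm; MIC taken as lowest concentration inhibiting growth.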

Assay [2] deals with Micrococcus luteus. Put plainly: Antibacterial activity against Micrococcus luteus after 24 hrs by liquid growth inhibition assay. The class given is functional. In outline: as §1

For the molecule `NCCc1c2c(c3nccc4c3c1Nc1ccccc1-4)NC(=O)CS2`, the MIC in assay [1] is 1.1 µM (≈ 0.383 µg/mL); in assay [2], 4.5 µM (≈ 1.57 µg/mL).

As to `O=C1c2c(O)ccnc2-c2nccc3c2c1nc1ccccc13`, the MIC in assay [1] came to 2.6 µM (≈ 0.778 µg/mL); in assay [2], 10.5 µM (≈ 3.14 µg/mL).

With `NCCc1c2c3c(ccnc3c3ncsc13)-c1ccccc1N2`, the MIC in assay [1] and in assay [2] was 2.5 µM (≈ 0.796 µg/mL) throughout.

Consider `O=C1c2cccnc2-c2nccc3c2c1nc1ccccc13` [ASCIDIDEMIN], for which the MIC was 0.2 µM (≈ 0.0567 µg/mL) in assay [1] and 0.3 µM (≈ 0.085 µg/mL) in assay [2].

As to `N=C1C2=C(NCCC2=O)c2nccc3c2c1nc1ccccc13` [CYSTODIMINE A], the MIC in assay [1] came to 1.2 µM (≈ 0.36 µg/mL); in assay [2], 2.4 µM (≈ 0.721 µg/mL).

On to `N=C1C2=C(NCCC2=O)c2nccc3c2c1nc1ccc(O)cc13` [CYSTODIMINE B], for which the values for the MIC in assay [1] and in assay [2] were 2.6 µM (≈ 0.822 µg/mL) and 10.5 µM (≈ 3.32 µg/mL), respectively.

In the case of `CC(=O)NCCc1c2c3c(ccnc3c3ncsc13)-c1ccccc1N2` [KUANONIAMINE D], the MIC in assay [1] came out at 2.2 µM (≈ 0.793 µg/mL); in assay [2], 17.4 µM (≈ 6.27 µg/mL).

With `CC(=O)NCCc1c2c(c3nccc4c3c1Nc1ccccc1-4)NC(=O)CS2` [SHERMILAMINE B], the MIC in assay [1] is 2 µM (≈ 0.781 µg/mL); in assay [2], 8 µM (≈ 3.12 µg/mL).

Take GENTAMICIN: the MIC stood at 0.08 µM in assay [1] and 0.02 µM in assay [2].
